Square brackets hold non-standard residues; d marks the D form. Peptide text beside a SMILES is read from it. NMeA = CN[C@@H](C)C(=O)O

The values below come from ChEMBL document CHEMBL1150419, “Structure-activity relationships of a peptide inhibitor of the human FcRn:human IgG interaction” (Bioorg Med Chem, 2008).

In assay [1] the target is T1, IgG receptor FcRn large subunit p51 (Homo sapiens, UniProt P55899). In words: Inhibition of human IgG binding to soluble human FcRn by ELISA. The gist of the method: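 Biotinylated soluble human FcRn immobilized on neutravidin plates, incubated with hIgG (3 nM, constant) and peptide at varying concentrations for 2 h at 37 °C. After washing, bound hIgG detected with peroxidase-conjugated hIgG-specific Fab fragments.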
T1 sequence (P55899 whole entry, the tested form may be a part): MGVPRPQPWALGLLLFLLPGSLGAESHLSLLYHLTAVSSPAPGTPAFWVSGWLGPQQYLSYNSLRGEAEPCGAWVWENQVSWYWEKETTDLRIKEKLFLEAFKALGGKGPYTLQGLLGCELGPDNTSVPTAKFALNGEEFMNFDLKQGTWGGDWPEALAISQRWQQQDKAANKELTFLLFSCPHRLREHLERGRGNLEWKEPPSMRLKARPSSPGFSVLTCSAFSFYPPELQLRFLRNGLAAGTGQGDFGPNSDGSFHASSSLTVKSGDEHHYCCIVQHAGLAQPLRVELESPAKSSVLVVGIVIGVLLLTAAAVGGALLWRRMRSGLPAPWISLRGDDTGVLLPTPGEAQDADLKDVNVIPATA
(In general: ELISA stands for enzyme-linked immunosorbent assay.)

The target in assay [2] is T1, IgG receptor FcRn large subunit p51. Kind of assay: Binding affinity to human FcRn at pH 6 by surface plasmon resonance assay. Summed up:
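Soluble human FcRn coupled to the dextran surface of a CM5 chip; peptide dilutions flowed over the chip. The equilibrium response at each dilution was plotted against concentration and fitted to a steady-state affinity model to give Kd.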
(In general: Surface plasmon resonance follows binding to a sensor surface in real time, without labels.)

Turning to `CC(C)C[C@H](NC(=O)CNC(=O)CNC(=O)[C@H](Cc1ccccc1)NC(=O)[C@H](Cc1cnc[nH]1)NC(=O)CNC(=O)[C@@H](NC(=O)[C@@H](N)CS)[C@@H](C)O)C(=O)N[C@@H](Cc1ccc(O)cc1)C(=O)N1CCC[C@H]1C(=O)N[C@@H](CS)C(=O)N[C@@H](CC(N)=O)C(=O)NCC(=O)N1CCC[C@H]1C(=O)O` (H-CTGHFGGLYPCNGP-OH), the IC50 – broadly, the concentration needed to halve the response being measured – in assay [1] was determined as 239 µM. In addition, the affinity in assay [2], expressed as Kd, was 34 µM.
On to H-QRFSTGHFGGLYPSNGP-OH, for which the IC50 in assay [1] is > 125 µM. For the same molecule, the Kd (in general, the free concentration of one partner at which half of the binding sites on the other are occupied at equilibrium, for simple one-to-one binding) in assay [2] was found to be 230 µM.
In assay [1], `CC(C)C[C@@H](C(=O)N[C@@H](Cc1ccc(O)cc1)C(=O)N1CCC[C@H]1C(=O)N[C@@H](CS)C(=O)O)N(C)C(=O)CN(C)C(=O)CNC(=O)[C@H](CCc1ccccc1)NC(=O)[C@H](Cc1cnc[nH]1)NC(=O)CNC(=O)[C@@H](NC(=O)[C@@H](NC(=O)[C@H](Cc1ccccc1)NC(=O)[C@H](CCCNC(=N)N)NC(=O)[C@@H](N)CCC(N)=O)C(C)(C)S)[C@@H](C)O` showed an IC50 of 16 µM. The molecule further registered a Kd in assay [2] of 230 µM.
On the same counts, the results for `CC(C)C[C@H](NC(=O)CNC(=O)CNC(=O)[C@H](Cc1ccccc1)NC(=O)[C@H](Cc1cnc[nH]1)NC(=O)CNC(=O)[C@@H](NC(=O)[C@H](CS)NC(=O)[C@H](Cc1ccccc1)NC(=O)[C@H](CCCN=C(N)N)NC(=O)[C@@H](N)CCC(N)=O)[C@@H](C)O)C(=O)N[C@@H](Cc1ccc(O)cc1)C(=O)N1CCC[C@H]1C(=O)N[C@H](CCS)C(=O)N[C@@H](CC(N)=O)C(=O)NCC(=O)N1CCC[C@H]1C(=O)O` are 21 µM and 3.9 µM.
In the case of `CC(C)C[C@H](NC(=O)CNC(=O)CNC(=O)[C@H](Cc1ccccc1)NC(=O)[C@H](Cc1cnc[nH]1)NC(=O)CNC(=O)[C@@H](NC(=O)[C@H](CCC(=O)O)NC(=O)[C@H](Cc1ccccc1)NC(=O)[C@H](CCCNC(=N)N)NC(=O)[C@@H](N)CCC(N)=O)[C@@H](C)O)C(=O)N[C@@H](Cc1ccc(O)cc1)C(=O)N1CCC[C@H]1C(=O)N[C@@H](CN)C(=O)N[C@@H](CC(N)=O)C(=O)NCC(=O)N1CCC[C@H]1C(=O)O`, in assay [1], the IC50 was 71 µM. This molecule also registered a Kd in assay [2] of 9.6 µM.
Turning to `CC(C)C[C@H](NC(=O)CN1CCCC[C@@H](NC(=O)[C@H](Cc2ccccc2)NC(=O)[C@H](Cc2cnc[nH]2)NC(=O)CNC(=O)[C@@H](NC(=O)[C@@H](NC(=O)[C@H](Cc2ccccc2)NC(=O)[C@@H](N)CCCN=C(N)N)C(C)C)[C@@H](C)O)C1=O)C(=O)N[C@@H](Cc1ccc(O)cc1)C(=O)N1CCC[C@H]1C(=O)N[C@@H](C)C(=O)O`, the IC50 in assay [1] worked out at 23 µM. In assay [2], this molecule had a Kd of 2.3 µM.
Consider `CC(C)C[C@@H](C(=O)N[C@@H](Cc1ccc(O)cc1)C(=O)N1CCC[C@H]1C(=O)N[C@@H](CS)C(=O)O)N(C)C(=O)CN(C)C(=O)CNC(=O)[C@H](Cc1ccccc1)NC(=O)[C@H](Cc1cscn1)NC(=O)CNC(=O)[C@@H](NC(=O)[C@@H](NC(=O)[C@H](Cc1ccccc1)NC(=O)[C@@H](N)CCCN=C(N)N)C(C)(C)S)[C@@H](C)O`, for which, in assay [1], the IC50 was determined as 1.6 µM. Besides, the Kd in assay [2] was 0.84 µM.
Turning to `CC(C)C[C@H](NC(=O)CNC(=O)CNC(=O)[C@H](Cc1ccccc1)NC(=O)[C@H](Cc1cnc[nH]1)NC(=O)CNC(=O)[C@@H](NC(=O)[C@@H](NC(=O)[C@H](Cc1ccccc1)NC(=O)[C@H](CCCNC(=N)N)NC(=O)[C@@H](N)CCC(N)=O)C(C)(C)S)[C@@H](C)O)C(=O)N[C@@H](Cc1c(F)c(F)c(F)c(F)c1F)C(=O)N1CCC[C@H]1C(=O)N[C@@H](CS)C(=O)N[C@@H](CC(N)=O)C(=O)NCC(=O)N1CCC[C@H]1C(=O)O`, the IC50 in assay [1] is > 125 µM. This molecule also registered a Kd in assay [2] of 72 µM.
For `CC(C)C[C@H](NC(=O)CNC(=O)CNC(=O)[C@H](Cc1ccccc1)NC(=O)[C@H](Cc1cnc[nH]1)NC(=O)CNC(=O)[C@H](C)N(C)C(=O)[C@H](CS)NC(=O)[C@H](Cc1ccccc1)NC(=O)[C@H](CCCNC(=N)N)NC(=O)[C@@H](N)CCC(N)=O)C(=O)N[C@@H](Cc1ccc(O)cc1)C(=O)N1CCC[C@H]1C(=O)N[C@@H](CS)C(=O)N[C@@H](CC(N)=O)C(=O)NCC(=O)N1CCC[C@H]1C(=O)O` (H-QRFC[NMeA]GHFGGLYPCNGP-OH), in assay [1], the IC50 was determined as 169 µM. The same molecule returned a Kd in assay [2] of 18 µM.
On the same counts, the results for `CC(C)C[C@H](NC(=O)CNC(=O)CNC(=O)[C@H](Cc1ccccc1)NC(=O)[C@H](Cc1cnc[nH]1)NC(=O)CNC(=O)[C@@H](NC(=O)[C@H](CS)NC(=O)[C@H](Cc1ccccc1)NC(=O)[C@H](CCCN=C(N)N)NC(=O)[C@@H](N)CCC(N)=O)[C@@H](C)O)C(=O)N[C@@H](Cc1ccc(O)cc1)C(=O)N1CCC[C@H]1C(=O)N[C@@H](CS)C(=O)N[C@@H](C)C(=O)NCC(=O)N1CCC[C@H]1C(=O)O` are 30 µM and 8 µM.
Regarding `CC(C)C[C@H](NC(=O)CNC(=O)CNC(=O)[C@H](C)NC(=O)[C@H](Cc1cnc[nH]1)NC(=O)CNC(=O)[C@@H](NC(=O)[C@H](CS)NC(=O)[C@H](Cc1ccccc1)NC(=O)[C@H](CCCNC(=N)N)NC(=O)[C@@H](N)CCC(N)=O)[C@@H](C)O)C(=O)N[C@@H](Cc1ccc(O)cc1)C(=O)N1CCC[C@H]1C(=O)N[C@@H](CS)C(=O)N[C@@H](CC(N)=O)C(=O)NCC(=O)N1CCC[C@H]1C(=O)O` (H-QRFCTGHAGGLYPCNGP-OH), in assay [1], the IC50 is > 125 µM. For the same molecule, in assay [2], the Kd was > 250 µM.
Regarding `CC(C)C[C@H](NC(=O)CNC(=O)CNC(=O)[C@H](Cc1ccccc1)NC(=O)[C@H](Cc1cnc[nH]1)NC(=O)CNC(=O)[C@@H](NC(=O)[C@@H](NC(=O)[C@H](Cc1ccccc1)NC(=O)[C@H](CCCN=C(N)N)NC(=O)[C@@H](N)CCC(N)=O)C(C)(C)S)[C@@H](C)O)C(=O)N[C@@H](Cc1ccc(N)cc1)C(=O)N1CCC[C@H]1C(=O)N[C@@H](CS)C(=O)N[C@@H](CC(N)=O)C(=O)NCC(=O)N1CCC[C@H]1C(=O)O`, the IC50 in assay [1] came out at 110 µM. In assay [2], this molecule returned a Kd of 34 µM.
Molecule `CC(C)C[C@H](NC(=O)CN1CCC[C@H](NC(=O)[C@H](Cc2ccccc2)NC(=O)[C@H](Cc2cnc[nH]2)NC(=O)CNC(=O)[C@@H](NC(=O)[C@H](NC(=O)[C@H](Cc2ccccc2)NC(=O)[C@@H](N)CCCN=C(N)N)C(C)(C)S)[C@@H](C)O)C1=O)C(=O)N[C@@H](Cc1ccc(O)cc1)C(=O)N1CCC[C@H]1C(=O)N[C@@H](CS)C(=O)O` returned an IC50 in assay [1] of 7.2 µM. In addition, the Kd in assay [2] came out at 0.67 µM.
For H-TGHFGGLYP-OH, the IC50 in assay [1] is > 250 µM. In assay [2], the Kd is > 250 µM.
In the case of `CC(C)C[C@H](NC(=O)CNC(=O)CNC(=O)[C@H](CCc1ccccc1)NC(=O)[C@H](Cc1cnc[nH]1)NC(=O)CNC(=O)[C@@H](NC(=O)[C@@H](NC(=O)[C@H](Cc1ccccc1)NC(=O)[C@H](CCCNC(=N)N)NC(=O)[C@@H](N)CCC(N)=O)C(C)(C)S)[C@@H](C)O)C(=O)N[C@@H](Cc1ccc(O)cc1)C(=O)N1CCC[C@H]1C(=O)N[C@@H](CS)C(=O)N[C@@H](CC(N)=O)C(=O)NCC(=O)N1CCC[C@H]1C(=O)O`, the IC50 in assay [1] is 80 µM. This molecule came in with a Kd in assay [2] of 7.8 µM.
As to `CC(C)C[C@@H](C(=O)N[C@@H](Cc1ccc(O)cc1)C(=O)N1CCC[C@H]1C(=O)N[C@@H](CS)C(=O)O)N(C)C(=O)CN1CCCC[C@@H](NC(=O)[C@H](Cc2ccccc2)NC(=O)[C@H](Cc2cnc[nH]2)NC(=O)CNC(=O)[C@@H](NC(=O)[C@H](NC(=O)[C@H](Cc2ccccc2)NC(=O)[C@@H](N)CCCNC(=N)N)C(C)(C)S)[C@@H](C)O)C1=O`, in assay [1], the IC50 stood at 0.62 µM. The molecule further displayed a Kd in assay [2] of 0.044 µM.
